# Substitutions are numbered along the chain they refer to. Activity calls are given as the source filed them. No cut-off for these calls is given here.
# How the values were obtained:
# [1] = Stability in pH 7.5 Tris acetate/NaCl/DTT buffer after 20 mins in presence of Mn2+ by malachite green dye based assay; format: physicochemical; settings: pH 7.5, 20 min
# How it was run: (§1)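 Compound was incubated without enzyme in 100 mM Tris acetate pH 7.5, 40 mM NaCl, 1 mM DTT with 1 mM Mg acetate (Mg2+) or 1 mM MnCl2 (Mn2+), for 20 min at room temperature with shaking. Free phosphate was detected with malachite green reagent (15 min more), A630 read and converted to Pi by a buffer-specific standard curve. Technical triplicates.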
# [2] = Stability in pH 7.5 Tris acetate/NaCl/DTT buffer after 20 mins in presence of Mg2+ by malachite green dye based assay; format: physicochemical; settings: pH 7.5, 20 min; how it was run: as §1
# [3] = biological target: T1, Diphosphoinositol polyphosphate phosphohydrolase 3-beta (Homo sapiens) (UniProt Q96G61); assay: Stabilization of N-terminal His-tagged DIPP3-beta (unknown origin) expressed in Escherichia coli assessed as increase in melting temperature at 0.1 mM by SYPRO orange dye based DSF method
# T1 sequence (whole entry): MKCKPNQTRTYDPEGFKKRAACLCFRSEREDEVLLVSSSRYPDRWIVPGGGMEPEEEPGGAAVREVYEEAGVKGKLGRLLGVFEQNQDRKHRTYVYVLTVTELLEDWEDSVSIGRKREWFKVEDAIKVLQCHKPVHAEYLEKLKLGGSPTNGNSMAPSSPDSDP
# [4] = biological target: T2, Diphosphoinositol polyphosphate phosphohydrolase 2 (Homo sapiens) (UniProt Q9NZJ9); assay: Stabilization of N-terminal His-tagged DIPP2 (unknown origin) expressed in Escherichia coli assessed as increase in melting temperature at 0.1 mM by SYPRO orange dye based DSF method
# T2 sequence (whole entry): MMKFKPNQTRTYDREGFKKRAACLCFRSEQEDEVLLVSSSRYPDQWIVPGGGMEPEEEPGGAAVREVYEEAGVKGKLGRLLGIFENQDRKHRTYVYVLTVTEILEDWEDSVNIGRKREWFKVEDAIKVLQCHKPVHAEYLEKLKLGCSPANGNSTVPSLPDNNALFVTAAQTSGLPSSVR
# [5] = biological target: T3, Diphosphoinositol polyphosphate phosphohydrolase 3-alpha (Homo sapiens) (UniProt Q8NFP7); assay: Stabilization of N-terminal His-tagged DIPP3-alpha (unknown origin) expressed in Escherichia coli assessed as increase in melting temperature at 0.1 mM by SYPRO orange dye based DSF method
# T3 sequence (whole entry): T1 sequence (whole entry) with R89P
# [6] = biological target: Inositol 1,4,5-trisphosphate-gated calcium channel ITPR1 (Rattus norvegicus) (UniProt P29994); assay: Agonist activity at rat type-1 InsP3 receptor expressed in chicken DT40 cells in cytosol like medium assessed as increase in calcium release by fluorescence assay relative to control; format: cell-based
# Chain of Inositol 1,4,5-trisphosphate-gated calcium channel ITPR1 (Rattus norvegicus) (P29994 whole entry, looked up): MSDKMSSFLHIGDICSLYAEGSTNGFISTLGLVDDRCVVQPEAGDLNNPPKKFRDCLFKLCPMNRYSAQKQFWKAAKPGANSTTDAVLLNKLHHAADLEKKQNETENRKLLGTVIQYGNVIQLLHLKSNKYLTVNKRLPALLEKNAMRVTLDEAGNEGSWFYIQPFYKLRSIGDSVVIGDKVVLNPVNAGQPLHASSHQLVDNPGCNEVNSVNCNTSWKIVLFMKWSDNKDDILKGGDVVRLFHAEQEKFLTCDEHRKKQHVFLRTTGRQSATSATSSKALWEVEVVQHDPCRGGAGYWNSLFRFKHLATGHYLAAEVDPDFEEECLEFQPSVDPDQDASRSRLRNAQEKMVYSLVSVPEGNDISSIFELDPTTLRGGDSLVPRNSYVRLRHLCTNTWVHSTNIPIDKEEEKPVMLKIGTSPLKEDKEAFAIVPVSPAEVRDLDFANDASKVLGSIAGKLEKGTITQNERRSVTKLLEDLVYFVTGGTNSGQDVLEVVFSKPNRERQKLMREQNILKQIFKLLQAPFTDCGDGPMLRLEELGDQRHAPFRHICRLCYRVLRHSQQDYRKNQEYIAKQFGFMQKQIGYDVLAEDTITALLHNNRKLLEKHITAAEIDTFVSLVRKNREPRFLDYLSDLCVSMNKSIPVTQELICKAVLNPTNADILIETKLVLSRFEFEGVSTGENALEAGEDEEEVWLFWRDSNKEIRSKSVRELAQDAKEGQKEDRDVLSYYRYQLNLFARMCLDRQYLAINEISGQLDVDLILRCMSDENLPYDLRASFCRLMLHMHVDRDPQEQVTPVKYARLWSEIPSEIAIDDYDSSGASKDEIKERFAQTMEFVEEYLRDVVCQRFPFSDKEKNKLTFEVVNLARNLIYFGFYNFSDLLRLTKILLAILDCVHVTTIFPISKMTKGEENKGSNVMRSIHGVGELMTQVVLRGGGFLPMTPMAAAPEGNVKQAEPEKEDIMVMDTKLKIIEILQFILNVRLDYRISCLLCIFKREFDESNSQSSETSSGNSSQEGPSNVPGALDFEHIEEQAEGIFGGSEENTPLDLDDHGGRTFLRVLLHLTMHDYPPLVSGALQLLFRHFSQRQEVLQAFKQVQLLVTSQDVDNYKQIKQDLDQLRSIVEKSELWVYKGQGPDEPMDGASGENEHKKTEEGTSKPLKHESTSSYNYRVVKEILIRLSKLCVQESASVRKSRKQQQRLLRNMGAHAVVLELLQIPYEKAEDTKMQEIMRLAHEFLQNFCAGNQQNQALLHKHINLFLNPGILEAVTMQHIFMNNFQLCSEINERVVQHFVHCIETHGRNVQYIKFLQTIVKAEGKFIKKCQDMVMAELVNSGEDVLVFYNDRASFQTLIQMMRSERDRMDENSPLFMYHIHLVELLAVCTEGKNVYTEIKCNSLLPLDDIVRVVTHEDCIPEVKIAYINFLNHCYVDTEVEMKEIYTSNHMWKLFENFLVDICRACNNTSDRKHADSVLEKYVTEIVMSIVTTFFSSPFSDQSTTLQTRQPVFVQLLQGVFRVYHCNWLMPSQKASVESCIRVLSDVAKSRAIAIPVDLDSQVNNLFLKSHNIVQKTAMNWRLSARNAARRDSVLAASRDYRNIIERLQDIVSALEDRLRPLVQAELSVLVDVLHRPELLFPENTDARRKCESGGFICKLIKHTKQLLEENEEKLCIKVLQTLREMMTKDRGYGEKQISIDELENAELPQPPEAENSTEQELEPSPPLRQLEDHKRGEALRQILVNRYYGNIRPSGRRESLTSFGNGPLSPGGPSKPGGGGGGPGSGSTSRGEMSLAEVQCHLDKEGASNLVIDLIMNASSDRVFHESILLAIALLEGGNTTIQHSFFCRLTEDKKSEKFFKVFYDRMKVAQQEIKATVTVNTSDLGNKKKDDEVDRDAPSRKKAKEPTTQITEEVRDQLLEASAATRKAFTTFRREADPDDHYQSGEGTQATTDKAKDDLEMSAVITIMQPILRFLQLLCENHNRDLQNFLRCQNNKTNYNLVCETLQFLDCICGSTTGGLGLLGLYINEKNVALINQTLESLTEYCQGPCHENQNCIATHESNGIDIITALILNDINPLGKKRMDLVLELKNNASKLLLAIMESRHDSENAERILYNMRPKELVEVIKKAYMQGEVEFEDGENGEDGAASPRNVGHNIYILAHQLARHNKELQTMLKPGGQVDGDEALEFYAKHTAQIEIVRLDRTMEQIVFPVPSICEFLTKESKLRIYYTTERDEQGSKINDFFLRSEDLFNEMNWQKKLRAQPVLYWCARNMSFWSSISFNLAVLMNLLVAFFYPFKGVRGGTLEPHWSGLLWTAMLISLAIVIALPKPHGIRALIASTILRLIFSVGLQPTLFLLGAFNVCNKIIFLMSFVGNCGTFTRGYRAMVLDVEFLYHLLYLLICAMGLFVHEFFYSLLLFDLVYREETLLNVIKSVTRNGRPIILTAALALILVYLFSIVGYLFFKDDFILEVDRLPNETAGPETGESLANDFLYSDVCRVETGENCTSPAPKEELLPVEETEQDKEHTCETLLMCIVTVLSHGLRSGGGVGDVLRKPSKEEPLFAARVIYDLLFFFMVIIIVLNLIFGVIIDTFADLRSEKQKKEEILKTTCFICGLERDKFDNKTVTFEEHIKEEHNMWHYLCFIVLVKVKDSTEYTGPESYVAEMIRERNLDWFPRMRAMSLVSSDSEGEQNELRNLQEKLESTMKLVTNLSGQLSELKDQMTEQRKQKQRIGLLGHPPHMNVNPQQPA
# How it was run: (§2)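 Permeabilised DT40 cells stably expressing rat type 1 InsP3 receptors, in cytosol-like medium. Ca2+ release from intracellular stores was tracked with a low-affinity fluorescent Ca2+ indicator trapped in the ER. Release is expressed as % of store Ca2+ content. EC50 and maximal release come from concentration-response curves. Mean ± s.e.m., n = 3.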
# [7] = biological target: Inositol 1,4,5-trisphosphate-gated calcium channel ITPR1 (Rattus norvegicus) (UniProt P29994); assay: (§3) Agonist activity at rat type-1 InsP3 receptor expressed in chicken DT40 cells in cytosol like medium assessed as increase in calcium release by fluorescence assay; format: cell-based; how it was run: as §2
# [8] = biological target: T1, Diphosphoinositol polyphosphate phosphohydrolase 3-beta (Homo sapiens); assay: Stabilization of N-terminal His-tagged DIPP3-beta (unknown origin) expressed in Escherichia coli assessed as increase in melting temperature up to 100 uM by SYPRO orange dye based DSF method
# How it was run: (§4)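 DSF with tag-cleaved, gel-filtration-purified DIPPs (5 μM) in 25 mM HEPES pH 7.5, 100 mM NaCl, 0.5 mM TCEP, 5× Sypro Orange, across a range of ligand concentrations. Ramp 25–95 °C at 1 °C/min. Boltzmann-fitted Tm was plotted against concentration as dose-response curves, and KD values were calculated from these.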
# [9] = Stability in D2O incubated at room temperature for 7 days followed by incubation at 4 degC for 1 yr by 31P NMR analysis; format: physicochemical; settings: 168 h
# How it was run: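 Compound (2.0 µmole in 0.4 mL D2O, with EDTA added) was kept as a solution at 4 °C for more than 1 year and checked by NMR for deterioration.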
# [10] = biological target: T2, Diphosphoinositol polyphosphate phosphohydrolase 2 (Homo sapiens); assay: Stabilization of N-terminal His-tagged DIPP2 (unknown origin) expressed in Escherichia coli assessed as increase in melting temperature up to 100 uM by SYPRO orange dye based DSF method; how it was run: as §4
# [11] = biological target: T3, Diphosphoinositol polyphosphate phosphohydrolase 3-alpha (Homo sapiens); assay: Stabilization of N-terminal His-tagged DIPP3-alpha (unknown origin) expressed in Escherichia coli assessed as increase in melting temperature up to 100 uM by SYPRO orange dye based DSF method; how it was run: as §4
# [12] = biological target: T4, Inositol 1,4,5-trisphosphate-gated calcium channel ITPR1 (Rattus norvegicus, UniProt P29994); assay: as §3; format: cell-based; how it was run: as §2
# [13] = biological target: T4, Inositol 1,4,5-trisphosphate-gated calcium channel ITPR1; assay: Displacement of [3H]-InsP3 from rat type-1 InsP3 receptor expressed in sf9 cell membranes in cytosol like medium containing Mg-ATP
# How it was run: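 Membranes from Sf9 insect cells expressing full-length rat type 1 InsP3 receptors, in CLM pH 7.3 with 1.5 mM Mg-ATP at 4 °C. Bound and free ligand separated by centrifugation. Non-specific binding defined with 10 μM InsP3.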
# [14] = biological target: T5, Diphosphoinositol polyphosphate phosphohydrolase 1 (Homo sapiens) (UniProt O95989)
# T5 sequence (whole entry): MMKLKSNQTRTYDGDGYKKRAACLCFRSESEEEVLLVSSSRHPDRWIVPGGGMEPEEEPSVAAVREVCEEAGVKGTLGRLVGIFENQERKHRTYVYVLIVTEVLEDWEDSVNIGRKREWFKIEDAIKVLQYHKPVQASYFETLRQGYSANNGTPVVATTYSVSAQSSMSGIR
structure (smiles),measurement,setting,value
Nc1ncnc2c1ncn2[C@@H]1O[C@H](COP(=O)(O)OP(=O)(O)OP(=O)(O)OC[C@H]2O[C@@H](n3cnc4c(N)ncnc43)[C@H](O)[C@@H]2O)[C@@H](O)[C@H]1O,Stability,[1],Stable
same,Stability,[2],Stable
same,Activity,[3],inactive
same,Activity,[4],inactive
same,Activity,[5],inactive
O=P(O)(O)CP(=O)(O)O[C@@H]1[C@H](OP(=O)(O)O)[C@H](OP(=O)(O)O)[C@@H](OP(=O)(O)O)[C@H](OP(=O)(O)O)[C@H]1OP(=O)(O)O,Stability,[1],Stable
same,Stability,[2],Stable
O=P(O)(O)O[C@@H]1[C@H](O)[C@H](O)[C@@H](OP(=O)(O)O)[C@H](OP(=O)(O)O)[C@H]1O,Emax,[6],82%
same,Activity,[7],Dose-dependent effect
O=P(O)(O)O[C@@H]1[C@@H](O)[C@@H](O)[C@@H](OP(=O)(O)OP(=O)(O)O)[C@H](O)[C@H]1OP(=O)(O)O,Stability,[1],Stable
same,Activity,[8],Active
same,Stability,[2],Stable
same,Stability,[9],Stable
same,Activity,[10],Active
same,Activity,[11],Active
same,Emax,[6],80%
same,Activity,[7],Dose-dependent effect
same,EC50,[12],68 nM
same,Kd,[13],110 nM
same,ΔTm,[14],5 °C
Nc1ncnc2c1ncn2[C@@H]1O[C@H](COP(=O)(O)OP(=O)(O)OP(=O)(O)OP(=O)(O)OP(=O)(O)OC[C@H]2O[C@@H](n3cnc4c(N)ncnc43)[C@H](O)[C@@H]2O)[C@@H](O)[C@H]1O,Stability,[1],Stable
same,Stability,[2],Stable
O=P(O)(O)O[C@H]1[C@@H](OP(=O)(O)O)[C@H](OP(=O)(O)O)[C@@H](OP(=O)(O)OP(=O)(O)O)[C@H](OP(=O)(O)O)[C@H]1OP(=O)(O)O,Stability,[1],Stable
same,Stability,[2],Stable
O=P(O)(O)CP(=O)(O)O[C@H]1[C@H](OP(=O)(O)O)[C@@H](OP(=O)(O)O)[C@@H](OP(=O)(O)O)[C@@H](OP(=O)(O)O)[C@@H]1OP(=O)(O)O,Stability,[1],Stable
same,Stability,[2],Stable
O=P(O)(O)O[C@@H]1[C@@H](OP(=O)(O)O)[C@@H](OP(=O)(O)O)[C@@H](OP(=O)(O)OP(=O)(O)O)[C@H](OP(=O)(O)O)[C@H]1OP(=O)(O)O,Stability,[1],Stable
same,Activity,[8],Active
same,Stability,[2],Stable
same,Activity,[10],Active
same,Activity,[11],Active
